Assay outcomes: PubChem BioAssay, several laboratories
SR-BI uptake up = activators of SR-BI mediated HDL lipid uptake; CHO ldlA[mSR-BI] cells, DiI-HDL uptake fluorescence, 3 h; 100 = double the neutral-control signal; activation, % at 12.5 µM; 320,000 compounds, 0.096% hits;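 active means mean replicate activation of at least 60% and every replicate at or above 60%; inconclusive means mean or all-replicate condition met, but not both; inactive means mean below 60% and not all replicates reaching 60%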;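 further: 0% = median plate neutral-control signal and 100% = twice that signal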
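System: LDL receptor-deficient CHO ldlA cells overexpressing murine SR-BI | Timing: 3 h uptake period with compound, 37 °C | Medium: HEPES-buffered (25 mM, pH 7.4) F12 plus 0.5% BSA | Dosing: Single-point compound dose | Signal: Bottom-read fluorescence, 550/595 nm | Read-out: Retained DiI signal reflecting DiI-HDL uptake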
Neddylation inh = cullin neddylation inhibition | P61081+Q13564 | TR-FRET cullin neddylation, biochemical | inhibition, % at 25 µM | 360,000 compounds, 0.58% hits | AID 651699; in the data active means inhibition above about 36%
Target sequence (P61081 whole entry, looked up): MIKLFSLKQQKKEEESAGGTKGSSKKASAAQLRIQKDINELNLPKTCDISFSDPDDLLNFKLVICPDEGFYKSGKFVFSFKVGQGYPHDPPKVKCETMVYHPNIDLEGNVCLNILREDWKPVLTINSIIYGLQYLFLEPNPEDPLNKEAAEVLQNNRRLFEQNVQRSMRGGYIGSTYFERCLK
Target sequence (Q13564 whole entry, looked up): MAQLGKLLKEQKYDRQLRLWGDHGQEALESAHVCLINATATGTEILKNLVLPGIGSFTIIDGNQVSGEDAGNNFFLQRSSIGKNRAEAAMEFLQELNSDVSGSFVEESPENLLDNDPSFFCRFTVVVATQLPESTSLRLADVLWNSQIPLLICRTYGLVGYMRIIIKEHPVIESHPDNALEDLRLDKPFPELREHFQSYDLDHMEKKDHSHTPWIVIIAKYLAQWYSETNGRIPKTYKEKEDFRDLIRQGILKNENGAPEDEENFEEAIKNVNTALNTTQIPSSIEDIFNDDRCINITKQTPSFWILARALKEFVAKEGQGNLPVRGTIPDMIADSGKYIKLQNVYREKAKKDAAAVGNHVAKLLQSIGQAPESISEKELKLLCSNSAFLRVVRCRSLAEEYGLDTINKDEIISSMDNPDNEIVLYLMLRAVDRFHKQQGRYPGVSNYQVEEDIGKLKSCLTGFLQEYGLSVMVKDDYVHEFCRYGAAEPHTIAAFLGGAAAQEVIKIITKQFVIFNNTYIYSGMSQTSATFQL
UBC13 inh = human UBC13 polyubiquitination inhibition; P61088; AID 485273; 330,000 compounds, 0.47% hits; UBC13 polyubiquitin chain formation, TR-FRET; inhibition, % at 20 µM; in the data active means inhibition above about 45%, passing the limit was not always enough; inconclusive means no clear call, values can overlap the other calls
SR-BI DiI inh = blocks mouse SR-BI lipid uptake from DiI-HDL | AID 488896 | ldlA[mSR-BI] CHO cells, DiI-HDL uptake fluorescence, 3 h | inhibition, % at 12.5 µM | 320,000 compounds, 0.96% hits | Q61009;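 active means mean replicate inhibition of at least 70% and a set share of replicates each scoring 70 or more; inconclusive means meets just one of the two criteria; inactive means fails both criteria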;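 further: 0% = median of neutral control wells and 100% = median of positive control wells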
* hit, by the source's call; u = inconclusive; x = no result shown. Sampled rows, rich in hits. Any-hit rate of the full collection: about 1.9%.

SMILES	SR-BI uptake up	Neddylation inh	UBC13 inh	SR-BI DiI inh
COc1ccc(C(=O)Nc2cccc(NC(=O)c3ccc(OC)c(OC)c3)n2)cc1OC	-81.4	5.0	0.9	81.4*
CC(C)NCC(O)COC1CCC(C(C)(C)C)CC1 (stereo not given)	14.8	5.4	7.4	-14.8
COc1ccccc1-c1cc(C(=O)Nc2sc3c(c2C#N)CCC(C)C3)c2ccccc2n1 (stereo not given)	-86.2	22.2	-21.7	86.2*
COCCOC(=O)C1=C(C)NC(C)=C(C(=O)OCCOC)C1/C=C/c1ccccc1OC	-13.7	43.1*	-1.8	13.7
CC(C)(C)c1ccc(C(=O)N2CCC2(C)C(=O)NCc2cccs2)cc1 (stereo not given)	x	0.1	x	x
CCN1CCc2c(OCc3ccccc3)cccc2C1=O	-80.1	6.7	-8.3	80.1*
O=C(OCc1ccccc1)N1CCC2CC1c1ccc(/C=C/CCCCl)cc12 (stereo not given)	x	-3.8	x	x
O=C(O)c1cccc(Nc2nc3ccccc3nc2NS(=O)(=O)c2ccccc2)c1	-0.1	30.5	8.2	0.1
CCN(CC)c1ccc(/C=N/N2CCN(c3ccccc3OC)CC2)cc1	-81.0	-6.9	2.7	81.0*
COc1nc(-c2cccs2)cc(-c2ccc(C)cc2)c1C#N	-66.7	x	27.7	66.7
O=C(N/N=C/c1cc(Cl)cc(Cl)c1O)c1ccncc1	-131.7	-6.5	-27.3	131.7*
COc1ccc(C(=O)Nc2cccc3cccnc23)cc1OC	-78.9	-20.0	6.9	78.7*
O=c1[nH]c(CN2CCCCC2)ccc1O	x	-3.7	x	x
COc1cc(-c2noc(C)c2/C=C/c2cccc([N+](=O)[O-])c2)cc(OC)c1OC	-81.0	-31.6	-1.3	81.0*
Cc1ccccc1NC(=O)c1ccc(N/N=C/c2ccccc2O)c([N+](=O)[O-])c1	0.1	-27.1	-73.3	-0.1
O=[N+]([O-])c1ccc(O)c(/C=N/NC2=NS(=O)(=O)c3ccccc32)c1	-87.7	10.8	-26.0	87.7*
Cn1nc(C(F)(F)F)c2cc(C(=O)Nc3ccc(C(F)(F)F)cc3)sc21	-84.1	8.4	-5.7	84.1*
Cc1c(C=Nc2ccc(S(=O)(=O)N(C)C)cc2)c(O)[nH]c(=O)c1C#N	-5.4	4.4	2.4	5.4
CC(C)(C)NC(=O)CC1C[C@H](C(=O)N2CCOCC2)[C@@]2(C)c3[nH]c4ccccc4c3CCN2C1=O (stereo not given in full)	-77.4	-3.4	1.1	77.4*
CC(C)Oc1ccccc1/C=N/NC(=O)c1ccccc1Cl	-77.0	-4.3	-7.3	77.0*
Cc1cccc(N(C)S(=O)(=O)c2c(C)noc2C)c1	-24.0	-4.5	5.2	24.0
CCOc1ccc(NC(=O)c2c(NC(=O)CNCCN3CCOCC3)sc3c2CCC3)cc1	-12.6	14.1	-4.1	12.6
CCN(CC)S(=O)(=O)c1cc(NC(=O)CSc2nc3c(cc2C#N)C(=O)CC(C)(C)C3)ccc1C	-71.6	-89.8	-7.3	71.6*
CC1=C(C#N)C(=O)N(C)C(C)(C)C1	140.4*	1.2	-1.9	-140.4
CCOc1ccccc1/C=N/NC(=O)c1cccc(Cl)c1	-86.1	9.9	3.8	86.1*
SMILES	SR-BI uptake up	Neddylation inh	UBC13 inh	SR-BI DiI inh
COc1ccc(CC(=O)Nc2ccc(-c3noc(-c4ccccc4OC)n3)cc2)cc1	-56.9	-35.4	-0.2	56.9
CC(C)Oc1ccc(C(=O)Nc2ccc(N3CCCC3)cc2)cc1	-75.1	10.5	-11.7	75.2*
O=c1c2ccccc2[nH]c2ccc(O)cc12	9.5	42.0*	-15.1	-9.5
O=C(N/N=C\c1cc(Cl)ccc1O)c1ccc(S(=O)(=O)N2CCCCC2)cc1	-134.6	6.9	-17.3	134.6*
COc1cc(Cl)c(C)cc1NC(=O)CSc1ccc(C)cc1	-30.8	11.1	13.4	30.8
C=CCOC(=O)C1=C(C)NC(SCC(N)=O)=C(C#N)C1c1ccc(C)cc1 (stereo not given)	-9.1	-31.7	7.5	9.1
CCCCNC(=O)C1(C)CCCCN1C(=O)c1ccc2c(c1)C(C)(C)CCC2(C)C (stereo not given)	x	-4.5	x	x
CN1CCCN(C(=O)c2cccc3ccccc23)CC1	12.2	-3.0	-0.7	-12.2
O=C(COc1ccc2ccc(=O)oc2c1)Nc1ccc(N2CCCCC2)cc1	-18.2	61.3*	34.7	18.2
COC(=O)C[C@@H]1CC[C@H](NC(=O)c2ccc3c(c2)OCO3)[C@@H](CO)O1	x	-0.5	x	x
COC(=O)C1C(O)=C(C=Nc2ccccc2)C(=O)CC1(C)C (stereo not given)	16.9	7.4	-12.9	-16.9
O=C(NNC(=O)c1cccnc1Cl)c1ccc(F)cc1	6.6	-3.3	-4.3	-6.6
CCOC(=O)N1CCC(N2C(=O)c3ccc(C(=O)Nc4ccc(OC)cc4)cc3C2=O)CC1	-16.2	-8.9	-2.4	16.2
O=C(COc1ccccc1[N+](=O)[O-])Nc1cccc(S(=O)(=O)N2CCCC2)c1	-33.9	-23.4	-6.7	33.9
OC(CNc1ccccc1)COc1ccc(OCC(O)CNc2ccccc2)cc1 (stereo not given)	-73.6	-4.2	8.3	73.6*
Cc1ccccc1C(=O)N1CCN(c2ccc(NC(=O)c3cccc(OC(C)C)c3)cc2)CC1	-73.8	1.4	-3.3	73.8*
CN(C)C(=O)N1CCN(C(=O)N2CCOCC2)CC1	75.4*	-2.4	-2.1	-75.4
Cc1ccc(-c2cc(C(=O)N/N=C/c3ccccc3O)n[nH]2)o1	-83.3	21.0	3.6	83.2*
O=C(c1ccc(Cl)cc1)N1CCC2CC1c1cc(-c3ccccc3)ccc12 (stereo not given)	-27.3	-0.1	x	27.3
COc1ccc(NC(=O)c2ccc(CN3CCN(c4ccccc4)CC3)cc2)cc1OC	-76.1	13.9	-4.2	76.1*
COc1ccc(C)cc1N(C(=O)c1snc(C(N)=O)c1N)C(C(=O)NC1CCCC1)c1ccc(F)cc1 (stereo not given)	x	43.3*	5.0	x
C=CCN1C(=O)/C(=C2/Sc3ccc(OC)cc3N2C)SC1=Nc1ccccc1	-96.1	25.2	2.6	96.1*
O=C(COc1ccccc1)Nc1ccccc1N1CCN(c2ccc(F)cc2)CC1	-80.0	-18.8	2.2	80.0*
Cc1ccc2sc(NC(=O)c3ccc(N4C(=O)CCC4=O)cc3)nc2c1C	-60.8	28.5	-19.4	60.8
CC(C)OCCCNc1ncnc2c1[nH]c1ccccc12	26.1	38.4*	9.1	-26.1
SMILES	SR-BI uptake up	Neddylation inh	UBC13 inh	SR-BI DiI inh
COc1cc(/C=N/NC(=O)c2cc(C)oc2C)ccc1OCc1ccccc1	-78.7	8.7	-0.7	78.7*
CCOC(=O)C1=C(Nc2ccc(C)cc2)CC(C)(O)C(C(=O)OCC)C1c1ccccc1 (stereo not given)	-9.6	23.9	-1.1	9.6
COc1ccc(/C=C/C(=O)NC(=S)NNC(=O)c2cnccn2)cc1	-22.1	59.1*	-20.7	22.1
CC[N+](CC)=N/N=C1\C=CC[N+]([O-])=C1	x	-13.0	x	x
CC1(C)C(O)=C(c2nc3ccccc3[nH]2)C(=N)N1c1ccccc1	-1.8	41.0*	-8.2	1.8
COc1ccc(/C=C2\N=C(SC)N(c3ccccc3OC)C2=O)cc1	x	0.9	8.3	x
NC(=S)N/N=C/c1ccc(-c2cccc([N+](=O)[O-])c2)o1	-77.5	-41.4	-6.2	77.5*
